This is a sample that favours compounds with a hit; in the whole collection about 2.3% have one here.
DNMT1 inh: DNMT1 (human) enzyme inhibition; DNMT1 molecular beacon, Hinp1I cleavage, fluorescence; P26358; inhibition (reported as % activation of signal), % at 10 µM; 0.83% of 360,000 active; in the data active = inhibition above about 50%
Scp-1 inhibitor: blocks human Scp-1 phosphatase activity; 0.88% of 340,000 active; Recombinant Scp1, phosphopeptide, malachite green phosphate absorbance; inhibition, % at 20 µM;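 active = inhibition above about 50% at 20 µM, limit read from the data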
Target sequence (Q9GZU7 76-261 limits assumed): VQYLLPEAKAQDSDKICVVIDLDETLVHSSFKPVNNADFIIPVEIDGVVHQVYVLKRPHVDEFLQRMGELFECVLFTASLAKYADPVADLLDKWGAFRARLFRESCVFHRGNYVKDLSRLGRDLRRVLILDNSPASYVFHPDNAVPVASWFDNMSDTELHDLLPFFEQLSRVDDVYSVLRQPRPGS
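Test system: SCP-1 phosphatase catalytic domain, residues 76-261; measured by: colorimetric phosphate reagent with accelerator and stabiliser, absorbance at 630 nm; timing: enzyme reaction 45 min at room temperature, colour 5 min, stabilisation 30 min; also added: Phosphorylated 17-residue peptide substrate; compound dosing: one concentration, 20 µM, with 1.0% DMSO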
LMPTP block: blocks human LMPTP phosphatase | P24666 | recombinant LMPTP-A, OMFP fluorogenic substrate, fluorescence intensity | inhibition, % at 20 µM | 0.22% of 360,000 active;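 active = compounds that cut the enzyme signal by at least half of the control window in the single-dose screen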
Target sequence (P24666 whole entry, looked up): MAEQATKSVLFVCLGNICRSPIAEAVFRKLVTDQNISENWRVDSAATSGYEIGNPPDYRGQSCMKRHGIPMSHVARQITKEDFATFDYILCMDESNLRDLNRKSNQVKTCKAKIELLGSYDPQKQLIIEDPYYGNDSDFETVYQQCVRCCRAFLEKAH
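Test system – LMPTP-A phosphatase enzyme · Quantity – 0.625 nM LMPTP-A final · Reagent – OMFP substrate, 400 µM final · Dosing – one test concentration per compound, 20 µM, with 3% DMSO overall · Timing – 50 min enzyme reaction at room temperature, protected from light · Detection – fluorescence intensity · Controls – substrate-only low control, DMSO enzyme-plus-substrate high control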
Rpn11 block: inhibitors of human proteasome Rpn11. O00487. human 26S proteasome, Ub4-pepOG fluorescence polarization; 20S core pre-blocked with epoxomicin. inhibition, % at 20 µM. 0.59% of 360,000 active;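 active = inhibition at 20 µM, scaled to each plate's controls, above about 33%, limit read from the data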
SUMO1 PPI mod: modulators of human SUMO1-mediated protein-protein interactions; P63165; SUMO1 binding to a labelled peptide, TR-FRET, 1 h; inhibition, % at 20 µM; 0.33% of 360,000 active; AID 602429; in the data active = inhibition above about 37%
Target sequence (P63165 whole entry, looked up): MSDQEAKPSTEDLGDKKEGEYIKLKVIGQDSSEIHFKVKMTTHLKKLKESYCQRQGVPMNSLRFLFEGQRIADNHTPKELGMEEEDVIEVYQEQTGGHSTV
STEP block: STEP (human) phosphatase inhibition | inhibition, % at 20 µM | 0.25% of 360,000 active | recombinant STEP, OMFP fluorogenic substrate, fluorescence;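 active = inhibition at 20 µM, scaled per plate between control wells, above about 37%, limit read from the data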
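Also added – OMFP at 25 µM · Test system – STEP tyrosine phosphatase · Technique – FITC-channel fluorescence of OMFP product · Schedule – 20 min at room temperature, dark · Evaluation – control-normalized % inhibition with plate pattern correction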
A number is an active result; i = inactive; nt = no result given.

SMILES	DNMT1 inh	Scp-1 inhibitor	LMPTP block	Rpn11 block	SUMO1 PPI mod	STEP block
COc1ccc(-c2cc(C3CCNCC3)[nH]n2)cc1	i	i	i	i	i	i
CCn1c(SCc2ccccc2)nc2cc(S(N)(=O)=O)ccc21	i	i	i	i	i	i
CN(C)c1ccc(Cc2cc3c(O)ccc(O)c3cc(Cc3ccc(N(C)C)cc3)c2=O)cc1	81.3	i	i	i	41.8	i
COc1ccc(S(=O)(=O)NCc2csc(-c3cccnc3)n2)cc1	i	i	i	i	43	i
O=C(Cn1cc(COc2c(F)c(F)cc(F)c2F)nn1)c1ccc(O)cc1	i	i	i	i	i	i
COc1ccc(N2CSC3=C(C#N)C(c4cccc(OC)c4OC)CC(=O)N3C2)cc1 (stereo unspecified)	i	51.7	i	i	i	i
C[n+]1ccccc1/C=C/c1ccccc1Cl	i	98.2	i	i	i	i
COc1ccc(CNc2nc(-c3ccccc3)nc3ccccc23)cc1OC	i	i	63	i	i	i
COc1ccc(S(=O)(=O)N2CCCOC2CNC(=O)C(=O)NC2CCCC2)cc1 (stereo unspecified)	i	i	i	i	i	i
O=C(/C=C/c1cn(CC(O)CN2CCCCC2)c2ccccc12)c1cccs1 (stereo unspecified)	i	i	i	nt	i	i
O=c1cc(O)n(C2CCCCCC2)c(=O)[nH]1	i	i	i	i	i	i
CCCCN=Cc1c(C)[nH]n(-c2ccccc2)c1=S	i	i	i	i	i	i
COc1ccc(NC(=O)c2c[nH]c(=O)n(-c3ccc(C)c(C)c3)c2=O)c(OC)c1	i	i	i	i	43	i
COC(=O)c1ccc(-c2nc(O)c(C)s2)cc1	i	i	i	i	i	i
O=C(Nc1ccc(F)cc1)C(c1cc2ccccc2o1)N1CCN(CC(=O)N2CCCC2)CC1 (stereo unspecified)	nt	nt	i	nt	i	nt
COc1ccc2nc(C)cc(SCC(=O)N/N=C/c3ccc(O)c(O)c3)c2c1	i	i	56.7	i	i	i
O=C(NCc1ccccc1)c1ccc2nc(-c3ccco3)c(-c3ccco3)nc2c1	101.5	84.2	75.0	i	41.3	i
C=CCc1cccc2cc(C(=O)NCc3cccnc3)c(=O)oc12	i	i	52.5	i	i	i
Nc1nonc1-c1nc2ccccc2n1CC(=O)N/N=C/c1ccc(-c2cccc(C(=O)O)c2)o1	i	72.0	i	i	i	i
Cc1ncc(CO)c(/C=N/NC(=S)Nc2cccc(Cl)c2)c1O	i	i	i	i	i	64
Cc1c(N)c(C(C)(C)C)cc(C(C)(C)C)c1[N+](=O)[O-]	i	i	i	i	i	i
O=[N+]([O-])c1ccc(Cl)c2c1C1C=CCC1C(c1ccccn1)N2 (stereo unspecified)	51	i	i	i	i	i
Nc1c(C(=O)NCC2CCCO2)sc2nc3c(c(-c4ccco4)c12)CC/C3=C\c1ccco1 (stereo unspecified)	101.3	80.7	69.7	i	68.9	37.2
C/C=C\C=C/C(=O)Nc1cccc(C2=NOC3(C2)C[C@@H](C(N)=O)N(C(=O)/C=C/CC)C3)c1 (stereo partly specified)	i	i	i	i	i	i
CN1CCN(C(=O)/C=C/c2ccc([N+](=O)[O-])o2)CC1	i	i	i	i	i	i
SMILES	DNMT1 inh	Scp-1 inhibitor	LMPTP block	Rpn11 block	SUMO1 PPI mod	STEP block
NNC(=O)CCc1ccc(S(=O)(=O)N2CCOCC2)cc1	i	i	i	i	i	i
O=S(=O)(NCc1csc(-c2cccnc2)n1)c1ccc(Br)cc1	i	i	i	i	i	i
O=C1C(O)=CC(=C(c2ccccc2)c2ccccc2)c2ccccc21	i	i	i	i	i	i
CCN(CC)c1ccc(Nc2nc(N3CCOCC3)c3ccccc3n2)cc1	i	i	i	i	i	i
O=C(c1ccccc1)c1c2c(cc3sc4ccccc4[n+]13)-c1cccc3cccc-2c13	58	i	69	i	i	i
NS(=O)(=O)c1ccc(N=Nc2c[nH]c(=O)c(O)c2)cc1	i	70.2	i	i	i	i
O=C(NCc1ccc2c(c1)OCO2)c1nc(Cn2cc(Br)cn2)no1	i	i	i	i	i	i
O=C(COC(=O)c1ccc([N+](=O)[O-])s1)NC(c1ccccc1)c1ccccc1	i	i	i	i	59	i
Cc1ccn(CCC(=O)NC2CC(C)(C)Cc3c2cnn3-c2ccccc2C)n1 (stereo unspecified)	i	i	i	i	i	i
CCOC(=O)c1c(C)oc2cc(Br)c(O)c(Br)c12	i	i	i	i	44.7	i
Oc1ccc(N=Cc2ccc(OCc3ccccc3)cc2)cc1	i	i	i	i	63.2	i
CCN(CC)S(=O)(=O)c1ccc(OCC(=O)NC(=O)Cc2ccccc2)c([N+](=O)[O-])c1	i	i	i	i	i	i
CCOc1cc(/C=C2\C(=O)ON=C2C)ccc1OCc1ccccc1	i	i	i	i	40	i
CCCN(CCC)C(=O)CC(c1ccc(F)cc1)c1ccco1 (stereo unspecified)	i	i	i	i	i	48.1
CC(C)(C)OC(=O)N1CCC2(CC1)Oc1ccc(Cl)cc1C(=O)C21CC(c2ccc(Cl)cc2)=NO1 (stereo unspecified)	i	i	i	i	i	i
COc1cccc(C(=O)Nc2cccc(-c3nnc(-c4ccco4)o3)c2)c1	i	i	i	i	i	i
O=C(C[n+]1cccc(C(=O)Nc2ccccc2)c1)c1ccc(Cl)cc1	nt	nt	i	nt	i	nt
CCCC1=C/C(=C/c2ccc(-c3ccccc3OC)o2)C(=O)O1	i	i	i	49.3	i	i
O=C(Nc1ccccc1F)NC1CC1	i	i	i	i	56	i
O=C(Nc1cccc(S(=O)(=O)N2CCCCCC2)c1)c1ccc2c(c1)OCO2	i	i	i	i	i	i
NC(=S)Nc1cccc2cccnc12	i	i	i	i	i	i
COc1ccccc1/C=C/C=N/NC(=O)c1ccccn1	i	i	i	i	i	i
O=C(O)c1ccc(-c2ccc(/C=c3/sc4nc5ccccc5n4c3=O)o2)cc1Cl	105.9	97.8	i	nt	38.9	89.6
CCOC(=O)c1c2c(n(Cc3ccccc3)c1C)C(=O)C(=O)c1ccccc1-2	93.1	i	i	i	i	i
CCCC(c1nnnn1CCOC)N1CCN(c2nc3ccccc3s2)CC1 (stereo unspecified)	i	i	i	i	i	i
O=C(/C=C/c1cn(CC(O)CN2CCCCC2)c2ccccc12)c1ccccc1 (stereo unspecified)	i	i	i	42.1	i	i
NS(=O)(=O)c1ccc(N2CCN(C(=O)C3COc4ccccc4O3)CC2)nc1 (stereo unspecified)	i	i	i	i	i	i
CC(C)C(=O)Nc1ccc(Cl)cc1-c1nc2ccccc2[nH]c1=O	i	i	i	i	i	i
Cc1c(NC2=NC(C)(C)Cc3ccccc32)c(=O)n(-c2ccccc2)n1C	i	i	i	i	i	i
